Data set [1] can be described thus: melting temperature; fluorescence melt of hairpins on a sequencing array, two-state fit, raised by 9.35 °C to match UV melts. Particulars: sodium 0.088 M. Put shortly: (§1)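 With Cy3 and quencher oligos annealed, library hairpins on a sequenced MiSeq flow cell were imaged for Cy3 fluorescence in 50 mM Na-HEPES pH 8.0, 25 mM NaCl, in 2.5 °C steps up to 60 °C. Melting temperature and folding enthalpy were derived from bootstrapped two-state fits of signals normalised to pre-quench Cy3 and to control constructs. Four replicates were combined by inverse variance, with fitted temperatures raised by 9.35 °C to match UV melts.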

Data set [2] is described as follows: folding enthalpy; higher = less favourable; fluorescence melt of hairpins on a sequencing array, two-state fit. Particulars: sodium 0.088 M. Summed up: as §1

GTCAACGAAAGTTTCGAC ((((((....)))..))): the Tm in data set [1] worked out at 26.6 °C. In addition, the folding enthalpy in data set [2] is -59.7 kJ/mol.
The like results for GATTCTGGAAACAGAGTC ((.((((....)))).)) were, in that order, 38.3 °C and -126 kJ/mol.
For GTGACTCGAAAGAGGCAC (((.(((....))).))) the same measures were 67.9 °C and -144 kJ/mol.
The like results for GACTTGCGAAAGCAGGTC (((.(((....))).))) were, in that order, 60 °C and -145 kJ/mol.
GAAGGCGAAAGCCGGTTC ((((((....)))..))): the Tm in data set [1] turned out to be 43.4 °C. The folding enthalpy in data set [2] was -39.9 kJ/mol.
The like results for GATCCTGTCTAGGATC ((((((....)))))) were, in that order, 56 °C and -165 kJ/mol.
In the case of GGCCGCCGAAAGGCGCC (((.(((....)))))), the Tm in data set [1] came out at 68.2 °C. In data set [2], the folding enthalpy is -53.3 kJ/mol.
Consider CGTCCGGAAACGGCAACG ((((((....)))..))), for which the Tm in data set [1] is 38.5 °C. For the same sequence, the folding enthalpy in data set [2] was -61.8 kJ/mol.
The like results for GATCTGGGGACAGATC ((((((....)))))) were, in that order, 54.3 °C and -131 kJ/mol.
For GGAACCGGAAACGGTCCC ((.((((....)))).)) the same measures were 52.9 °C and -82.4 kJ/mol.
The like results for GATCAAGGGATTGATC ((((((....)))))) were, in that order, 44.8 °C and -113 kJ/mol.
Regarding GGTATTACGAAAGTAACC (((..(((....)))))), in data set [1], the Tm came out at 27.5 °C. Further, the folding enthalpy in data set [2] is -56.1 kJ/mol.
The like results for GATATGGGAAACCATGTC ((.((((....)))).)) were, in that order, 41.8 °C and -121 kJ/mol.
Regarding GTGAGCGAAAGCTAACAC ((((((....)))..))), the Tm in data set [1] was 44 °C. In data set [2], the folding enthalpy was -64.5 kJ/mol.
As for GTGGCAGGAAACTGTCAC (((.(((....))).))), in data set [1], the Tm is 54.3 °C. Also, in data set [2], the folding enthalpy was -171 kJ/mol.
The like results for GATCACGAAAGTGTTATC ((((((....)))..))) were, in that order, 28.4 °C and -40 kJ/mol.
As for GAATCGGGAAACCGACTC ((.((((....)))).)), in data set [1], the Tm is 35.1 °C. In data set [2], the folding enthalpy was -85.2 kJ/mol.
For GACTAGCGAAAGCTCGTC (((.(((....))).))) the same measures were 48 °C and -79.7 kJ/mol.
The like results for GAGTCGGGAAACTGGCTC (((.(.(....).).))) were, in that order, 43.4 °C and -108 kJ/mol.
For GACGAACGAAAGTTGTC (((.(((....)))))) the same measures were 44.9 °C and -108 kJ/mol.
As to GTTCCGGGAAACCGGAGC (.(((((....))))).), the Tm in data set [1] was determined as 53.6 °C. For the same sequence, the folding enthalpy in data set [2] was -93.9 kJ/mol.
In the case of GATCGGGCCTCCGATC ((((((....)))))), the Tm in data set [1] turned out to be 59.7 °C. In addition, the folding enthalpy in data set [2] is -153 kJ/mol.
On to GATCTAATCTAGATC ((((((...)))))), for which the Tm in data set [1] was 38.8 °C. For the same sequence, the folding enthalpy in data set [2] was -118 kJ/mol.
The like results for GGATATGGAAACATATTC (.(((((....))))).) were, in that order, 36.9 °C and -92.9 kJ/mol.
The like results for GGTGGGGGAAACTCCACC (((((.(....).))))) were, in that order, 56.4 °C and -192 kJ/mol.
For GGGCTTGGAAACAGGTCC ((.(.((....)).).)) the same measures were 39.7 °C and -117 kJ/mol.
In the case of GTGTCTGGAAACAGGTAC ((..(((....)))..)), the Tm in data set [1] is 30.1 °C. Also, the folding enthalpy in data set [2] is -47.6 kJ/mol.
On to GACTGCGAAAGCAAGGTC ((((((....)))..))), for which the Tm in data set [1] stood at 45.1 °C. In addition, the folding enthalpy in data set [2] is -63.8 kJ/mol.
For GCCAAAGGAAACTTTGGC (((((((....))))))) the same measures were 64 °C and -186 kJ/mol.
Turning to GGGTCCGAAAGGATCCC ((((((....))).))), the Tm in data set [1] turned out to be 60.1 °C. Further, the folding enthalpy in data set [2] is -132 kJ/mol.
For GTTCGCGAAAGCGTAAC ((((((....))).))) the same measures were 48 °C and -57.8 kJ/mol.
For the sequence GCAGAAGGAAACTTTTGC (((.(((....))).))), in data set [1], the Tm worked out at 37 °C. Further, in data set [2], the folding enthalpy was -130 kJ/mol.
For the sequence GTTCTCGGAAACGAGAAC (((((((....))))))), in data set [1], the Tm amounted to 65.7 °C. Also, the folding enthalpy in data set [2] was -144 kJ/mol.
The like results for GACCGCGAAAGCGAGTC ((((((....))).))) were, in that order, 64.1 °C and -83.8 kJ/mol.
The like results for GGTTCCGAAAGGATTACC ((((((....)))..))) were, in that order, 34.6 °C and -83.5 kJ/mol.
The like results for GCGGTAGCCCGC ((((....)))) were, in that order, 62 °C and -51.3 kJ/mol.
GAAGTTGGAAACAACCTC ((.((((....)))).)): the Tm in data set [1] was determined as 27.4 °C. The folding enthalpy in data set [2] is -62.8 kJ/mol.
For GGGTTAGGAAACTGACTC (.((.((....)).)).) the same measures were 27.7 °C and -51.4 kJ/mol.
For GGTATGAAAATACC (((((....))))) the same measures were 47.5 °C and -87.2 kJ/mol.
The like results for GCACGCGGAAACGCGCAC (..((((....))))..) were, in that order, 31.1 °C and -32.7 kJ/mol.
On to GGTAGCGAAAGCTCCACC ((((((....)))..))), for which the Tm in data set [1] came out at 38.8 °C. In addition, the folding enthalpy in data set [2] is -55.3 kJ/mol.
For GATCTCCTTGAGATC ((((((...)))))) the same measures were 54.4 °C and -170 kJ/mol.
For GCGAGTGTTCGC ((((....)))) the same measures were 49 °C and -60.1 kJ/mol.
The like results for GCACAGCGAAAGCTTCGC ((..(((....)))..)) were, in that order, 39.8 °C and -51.7 kJ/mol.
Take GATTGCGGAAACGCAATC (((((((....))))))): the Tm in data set [1] was 67.9 °C. In addition, the folding enthalpy in data set [2] is -158 kJ/mol.
The like results for GTTCGAGAAATCGAAC ((((((....)))))) were, in that order, 54.9 °C and -166 kJ/mol.
For GCGCATCGAAAGATACGC (((.(((....))).))), the Tm in data set [1] was 54.5 °C. In data set [2], the folding enthalpy is -162 kJ/mol.
The like results for GGCGCATCGAAAGATGCC (((..(((....)))))) were, in that order, 45.2 °C and -39.4 kJ/mol.
For GATCGTGTCCACGATC ((((((....)))))) the same measures were 60.3 °C and -192 kJ/mol.
The like results for GATCATGAGAATGATC ((((((....)))))) were, in that order, 49.7 °C and -153 kJ/mol.
Take GCTAAGCGAAAGCTTCGC ((.((((....)))).)): in data set [1], the Tm was 53.8 °C. Further, in data set [2], the folding enthalpy is -87.4 kJ/mol.
For GTCATCGAAAGATTCGAC ((((((....)))..))) the same measures were 25.8 °C and -51.6 kJ/mol.
Turning to GATCAGAAAGCTGATC ((((((....)))))), in data set [1], the Tm is 43 °C. Moreover, in data set [2], the folding enthalpy is -132 kJ/mol.
The like results for GTTCAAGAAATTGAAC ((((((....)))))) were, in that order, 45.1 °C and -122 kJ/mol.
For GTCGACGAAAGTCTAGAC ((((((....)))..))) the same measures were 42.3 °C and -100 kJ/mol.
For GTCACAGGAAACTGTAAC ((.((((....)))).)) the same measures were 30.9 °C and -72.5 kJ/mol.
In the case of GAAGGGGGAAACCCCCTC ((.((((....)))).)), in data set [1], the Tm was 42.4 °C. Moreover, the folding enthalpy in data set [2] is -52.9 kJ/mol.
For GGCCACCGAAAGGTCGCC (((.(((....))).))) the same measures were 53.3 °C and -206 kJ/mol.
For GGTCCCGGAAACGGAACC (((.(((....))).))) the same measures were 48 °C and -151 kJ/mol.
The like results for GCAACCCGAAAGGGATGC (((.(((....))).))) were, in that order, 63.5 °C and -137 kJ/mol.
GTATGCGGAAACGTATAC ((((.((....)).)))): the Tm in data set [1] is 46.5 °C. Further, in data set [2], the folding enthalpy was -130 kJ/mol.
For GATCCTCACGAGGATC ((((((....)))))) the same measures were 54.8 °C and -181 kJ/mol.
The like results for TGGCAGAAATGCCA (((((....))))) were, in that order, 54.2 °C and -97.4 kJ/mol.
For GTGCGCGAAAGCGTCAC ((((((....))).))) the same measures were 58.6 °C and -88 kJ/mol.
As for GAACGGGGAAACCTGTTC ((((.((....)).)))), the Tm in data set [1] turned out to be 49 °C. In addition, in data set [2], the folding enthalpy was -135 kJ/mol.
The like results for GGAGGCGAAAGCCTTTCC ((((((....)))..))) were, in that order, 32.4 °C and -43.1 kJ/mol.
As for GCTTATGAAAATAAGC ((((((....)))))), in data set [1], the Tm is 51.6 °C. Also, in data set [2], the folding enthalpy was -133 kJ/mol.
On to GTAAATGGAAACGTTTAC (((((.(....).))))), for which, in data set [1], the Tm amounted to 35 °C. Moreover, the folding enthalpy in data set [2] was -138 kJ/mol.
Regarding GATCGTGGAAACGATC ((((((....)))))), in data set [1], the Tm was determined as 61 °C. For the same sequence, the folding enthalpy in data set [2] is -136 kJ/mol.
The like results for GCGGTACCCGC ((((...)))) were, in that order, 63.3 °C and -78.2 kJ/mol.
The like results for GTTCAGGGAAACTTGAGC (.(((.(....).))).) were, in that order, 30.2 °C and -76.9 kJ/mol.
As to GCCCTATCGAAAGATGGC (((..(((....)))))), the Tm in data set [1] was found to be 37.5 °C. For the same sequence, the folding enthalpy in data set [2] was -98.4 kJ/mol.
The like results for GCTATAGAAATATAGC ((((((....)))))) were, in that order, 42.8 °C and -138 kJ/mol.
The like results for GTGCGCACGAAAGTGCAC (((..(((....)))))) were, in that order, 64 °C and -47.7 kJ/mol.

Values taken from the array DNA melting data of Ke et al. (doi:10.1101/2024.01.08.574731).
